Only some compounds are listed: those with a hit (about 2.2% of all), similar ones and a draw of the others.
SUMO HTRF inh – SUMOylation inhibition; actives 0.36% (n = 290,000); AID 2006; HTRF SUMOylation assay, SAE1/SAE2 + UBC9, in vitro; P63279; inhibition, % at 35 µM; in the data active = inhibition above about 50%, passing the limit was not always enough
Target sequence (P63279 whole entry, looked up): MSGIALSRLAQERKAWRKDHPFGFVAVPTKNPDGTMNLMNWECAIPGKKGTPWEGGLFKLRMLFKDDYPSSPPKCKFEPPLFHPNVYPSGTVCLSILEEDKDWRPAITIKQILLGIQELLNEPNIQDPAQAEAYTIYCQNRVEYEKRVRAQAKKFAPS
GSTO1 inh – GSTO1 inhibition, counter-screen for RBBP9 inhibitors. recombinant GSTO1, activity-based probe fluorescence polarization. actives 1.1% (n = 300,000). P78417. inhibition, % at 5.96 µM;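 active = inhibition above the campaign mean inhibition plus 3 SD, cut at about 35% in these data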;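 note: 0% = GSTO1-1 with DMSO and 100% = wells lacking GSTO1-1 enzyme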
Target sequence (P78417 whole entry, looked up): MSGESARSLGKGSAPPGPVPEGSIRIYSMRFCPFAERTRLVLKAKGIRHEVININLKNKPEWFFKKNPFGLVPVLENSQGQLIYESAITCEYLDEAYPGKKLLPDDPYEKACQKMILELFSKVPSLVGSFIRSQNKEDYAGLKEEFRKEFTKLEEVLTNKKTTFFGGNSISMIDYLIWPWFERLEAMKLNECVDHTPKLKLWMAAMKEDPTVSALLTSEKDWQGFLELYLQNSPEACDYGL
UBC13 inh – inhibitors of human UBC13 polyubiquitin chain formation | P61088 | TR-FRET | inhibition, % at 20 µM | actives 0.47% (n = 330,000); in the data active = inhibition above about 45%, passing the limit was not always enough
Target sequence (P61088 whole entry, looked up): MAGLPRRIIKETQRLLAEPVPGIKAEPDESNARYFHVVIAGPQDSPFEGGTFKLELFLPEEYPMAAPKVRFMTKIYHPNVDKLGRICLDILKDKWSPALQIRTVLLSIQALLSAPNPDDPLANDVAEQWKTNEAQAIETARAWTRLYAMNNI
PAD4 inh – inhibitors of human PAD4; Q9UM07; recombinant PAD4, RCA probe fluorescence polarization; inhibition, % at 6.36 µM; actives 0.41% (n = 330,000); AID 485272;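 active = percent inhibition above a cutoff equal to the mean of all tested compounds plus 3 SD, cut at about 15% in these data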;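 note: 0% = PAD4 with RCA probe and DMSO and 100% = probe without PAD4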
Apaf-1 inh – human Apaf-1 inhibition; reconstituted apoptosome caspase-3 activity, DEVD-Rh110 fluorescence; O14727; actives 0.71% (n = 330,000); AID 489030; inhibition, % at 20 µM; active = inhibition of at least 40% at 20 µM;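 note: plate controls were DMSO wells for no effect and DEVD-CHO caspase inhibitor wells for full effect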
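Material: reconstituted apoptosome with Apaf-1, cytochrome c, caspase-9, procaspase-3, dATP; medium: pH 7.5 Hepes buffer with CHAPS, BSA, DTT; also added: cytochrome c and DEVD-Rh110 substrate; timing: 30 min plus 50 min, RT; signal: Rh110 fluorescence intensity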
Rin1-Abl PPI inh – inhibitors of human Rin1-Abl protein interaction; P00519+Q13671; TR-FRET Rin1/Abl binding, biochemical; inhibition, % at 7.35 µM; actives 0.4% (n = 360,000); AID 588664; in the data active = inhibition above about 5%, passing the limit was not always enough
Casp3 UBC13 ctr – counter-screen for UBC13 inhibitors: human caspase-3 inhibition; shares compounds with UBC13 inh; Recombinant caspase-3, Caspase-Glo 3/7 luminescence, 60 min; inhibition, % at 20 µM; actives 4% (n = 1,400); AID 488856;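 active = mean inhibition across replicates above about 26%, limit read from the data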;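 note: plate controls were DMSO with caspase-3 for no effect and DMSO wells lacking enzyme for full effect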
UBC13 confirm – confirmation of human UBC13 polyubiquitin inhibitors; shares compounds with UBC13 inh; UBC13 polyubiquitination, TR-FRET, biochemical; inhibition, % at 10 µM; actives 68% (n = 1,400); in the data active = inhibition above about 45%
* hit, by the source's call; . = no result given.

SMILES	SUMO HTRF inh	GSTO1 inh	UBC13 inh	PAD4 inh	Apaf-1 inh	Rin1-Abl PPI inh	Casp3 UBC13 ctr	UBC13 confirm
CN1CC2=Cc3ccccc3OC23Oc2ccccc2C=C3C1	7	-4	85*	-1	9	2	-2	94*
COC(=O)c1ccc2c(=O)n(Cc3ccco3)c(SCC(=O)Nc3cc(C)on3)nc2c1	25	1	-16	1	16	3	.	.
CC(C(=O)N1CCc2ccccc21)N1CCN(Cc2ccc(Cl)cc2)CC1 (configuration not stated)	4	12	-9	-1	26	0	.	.
CN(C)C(=O)c1ccc(NC(=O)c2cccnc2)cc1	20	6	-14	-3	7	-3	.	.
C#CCOCCOCCOCCNc1nc(N2CCN(C(=O)[C@H]([C@@H](C)CC)n3cc(CCC(=O)O)nn3)CC2)nc(N2CCN(C(=O)[C@H](CCCCN)n3cc(CCC(=O)O)nn3)CC2)n1	.	.	.	.	.	4	.	.
CCCCCCCCC(=O)N1CCN(c2cc3c(cc2F)c(=O)c(C(=O)O)cn3CC)CC1	0	-2	46*	0	11	0	1	16
NC(=O)C(c1ccccc1)c1ccc(C(=O)c2ccccc2)cc1 (configuration not stated)	14	-2	8	-6	7	2	.	.
COC(=O)c1ccc2nc(-c3ccco3)c(Cc3ccc(OC)cc3C)n2c1	.	.	.	.	.	-3	.	.
CCOc1ccccc1-c1nc(C(N)=O)c2[nH]c(=O)n(-c3ccc(F)cc3)c2n1	1	-4	65*	-3	7	-3	3	8
CN(C)C(=O)CCc1ccc2c3c([nH]c2c1)[C@]1(CCC2CCCC2)[C@@H](C(=O)N2CCOCC2)C[C@H](CC(=O)NCCCn2ccnc2)C(=O)N1CC3	.	.	.	1	9	0	.	.
Cc1ccccc1C(=O)NCC(=O)NNC(=S)NC(=O)c1ccccc1C	-12	4	87*	5	-2	-5	4	78*
CCN(CC)c1ccc(/C=C2\CCC(/C=N/NC(=O)c3ccc(=O)n(C)c3)=C2N2CCOCC2)cc1	-13	0	53*	-26	6	8	1	-6
COc1ccc(-c2oc3ncnc(N)c3c2-c2ccccc2)cc1	18	2	81*	-4	0	-3	-2	81*
Nc1ccc(C(=O)N/N=C/c2cn(Cc3ccc(F)cc3)c3ccccc23)cc1	-20	.	2	.	4	3	.	.
COCCNC(=O)c1cc2c(c(-c3cccc(-c4cc5ccccc5o4)c3)n1)[C@H](CCO)N(S(=O)C(C)(C)C)C2 (some centres not stated)	.	.	.	.	.	4	.	.
O=C(N/N=C/c1ccccn1)c1cc(-c2ccccc2Cl)n[nH]1	1	1	47*	4	-2	1	-2	42
CC(C)C(=O)Nc1cc2c(cc1C(=O)c1ccccc1)OCCO2	11	1	4	1	1	2	.	.
O=C(NC1CCCCC1)c1nc(C2CCNCC2)oc1-c1ccccc1	.	.	.	.	.	0	.	.
C[C@H](NC(=O)c1ccccc1Cl)C(=O)OCc1cn2cc(Cl)ccc2n1	.	19	106*	-2	8	0	6	4
COc1ccc(C[C@H]2CN3C(=NC[C@@H]3Cc3ccccc3)N2CCNC(=O)CCC2CCCCC2)cc1	7	2	78*	1	52*	2	-2	69*
CCOC(=O)c1c(CN2CCN(c3ccccc3)CC2)oc2ccc(O)cc12	19	2	91*	2	9	0	-3	83*
COc1ccc(C[C@H]2CN3C(=NC[C@@H]3C(C)C)N2CCNC(=O)CCC2CCCCC2)cc1	18	-4	53*	-3	26	5	-1	20
Cc1ccc2c(c1)c1nc3ccccc3nc1n2C	16	-2	53*	-1	-14	-2	8	16
CCOC(=O)c1c(NC(=O)COc2ccccc2C#N)sc2c1CC(C)(C)NC2(C)C	-14	2	76*	2	7	2	-3	105*
Cc1ccc(-c2csc(N3CCN(c4cc5c(cc4Cl)nc(C)n5CCN4CCCCC4)CC3)n2)cc1	1	5	46*	8	22	6	0	38
SMILES	SUMO HTRF inh	GSTO1 inh	UBC13 inh	PAD4 inh	Apaf-1 inh	Rin1-Abl PPI inh	Casp3 UBC13 ctr	UBC13 confirm
COC(=O)c1cccc(Cn2c(Cl)c(/C=N/NC(=O)c3ccco3)sc2=O)c1	6	-16	-5	-11	-6	-4	.	.
Cc1cc(Cl)ccc1NC(=S)Nc1cccnc1	-2	0	5	6	-4	0	.	.
C#CCOCCOCCOCCNc1nc(N2CCN(C(=O)[C@H](Cc3ccc(O)cc3)n3cc([C@@H](N)CC(C)C)nn3)CC2)nc(N2CCN(C(=O)[C@H](Cc3cc4ccccc4[nH]3)n3cc([C@@H](N)CC(C)C)nn3)CC2)n1	-50	-1	80*	-2	27	.	-4	62*
COc1ccc(S(=O)(=O)Nc2ccc(C)cn2)cc1	20	11	46*	-4	-1	2	-2	-3
CCOC(=O)CSc1nc(C(C)(C)C)cc(C(F)(F)F)c1C#N	20	-1	47*	-7	12	3	1	33
CC1=NN(c2ccccc2)C(=O)/C1=C\c1sccc1C	14	22	-19	-8	28	-3	.	.
CC(C)n1ncc2c(C(=O)Nc3ccc(S(N)(=O)=O)cc3)cc(C3CC3)nc21	.	.	75*	-7	75*	-1	0	49*
NC(N)=NCCCC(NC(=O)c1ccccc1)C(=O)Nc1ccc2ccccc2c1 (configuration not stated)	.	0	48*	-2	37	-1	-1	30
C[C@]12c3[nH]c4cc(-c5ccco5)ccc4c3CCN1C(=O)[C@@H](CC(=O)NCC13CC4CC(CC(C4)C1)C3)C[C@@H]2C(=O)N1CCOCC1	.	.	.	-1	36	0	.	.
CC[C@H](C)[C@@H]1NC(=O)c2cc([N+](=O)[O-])cc(F)c2NCCCC[C@@H](C(N)=O)NC(=O)[C@H](CCCCN)NC1=O	9	2	78*	-1	-5	0	-1	62*
O=C(CCCCn1c(=O)c2ccccc2n(Cc2ccccc2)c1=O)NC1CCN(Cc2ccccc2)CC1	-8	3	94*	-3	4	6	1	108*
CCOC(=O)c1nnn(-c2nc(OC)nc(N3CCCC3)n2)c1-c1ccccc1	-9	-8	9	0	6	-1	.	.
CNC(=O)c1c(NC(=O)c2cccc(N3C(=O)CCC3=O)c2)sc2c1CCC2	6	9	50*	-1	-19	0	0	11
